Assay results of several laboratories.
Each line is one published result; the experiments were not run side by side.
Target: Testis-specific serine/threonine-protein kinase 2 (TSSK2, Homo sapiens, UniProt Q96PF2)
One construct used (Q96PF2 1-358): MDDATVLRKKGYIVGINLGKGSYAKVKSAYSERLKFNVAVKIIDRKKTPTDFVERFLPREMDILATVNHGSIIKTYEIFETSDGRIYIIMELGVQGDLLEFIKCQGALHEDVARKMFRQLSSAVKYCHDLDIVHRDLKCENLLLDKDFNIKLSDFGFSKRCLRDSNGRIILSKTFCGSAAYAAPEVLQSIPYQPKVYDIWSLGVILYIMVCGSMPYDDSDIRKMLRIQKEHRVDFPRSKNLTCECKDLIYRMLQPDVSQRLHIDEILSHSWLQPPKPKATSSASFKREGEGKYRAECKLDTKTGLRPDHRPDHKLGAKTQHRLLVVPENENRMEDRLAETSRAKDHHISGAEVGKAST

COc1cc2ncnc(Nc3ccc(Oc4ccccc4)c(C)c3C)c2cc1OC — inhibition (enzyme activity, inhibitor; 1 µM): 3%
O=C(Nc1cnn(-c2csc(C(=O)NC3COC3)c2)c1)Nc1c(F)cccc1Cl — remaining activity (enzyme activity, inhibitor; 5 µM): 95.1%
N#CCCc1ccc2c(c1)-c1[nH]c3ccc([N+](=O)[O-])cc3c1CC(=O)N2 — remaining signal (cell-free assay; 0.5 µM): 78.7%
CN1CC(Oc2cnc(C#N)cc2-c2ccn3nc(NC(=O)C4CC4)cc3c2)C1 — inhibition (enzyme activity, inhibitor; 1 µM): 0%
Cc1ccc(Nc2nccc(N(C)c3ccc4c(C)n(C)nc4c3)n2)cc1S(N)(=O)=O — inhibition (enzyme activity, inhibitor; 0.3 µM): 0%
CC(C)(C)c1nc2c(s1)c1nc(N)ncc1c1ccc(NS(=O)(=O)c3c(F)cccc3F)c(F)c12 — remaining activity (enzyme activity, inhibitor, radiometric; 1 µM): 95%
CNc1cccc2cc(C(=O)Nc3ccc(C(=O)O)cc3)c(=O)[nH]c12 — inhibition (enzyme activity, inhibitor; 10 µM): 3.4%
Cc1sc(C(=O)NC2COC2)cc1-n1cc(NC(=O)Nc2c(F)cccc2Cl)cn1 — remaining activity (enzyme activity, inhibitor; 10 µM): 84.7%
CNC(=O)c1cc(Oc2ccc(NC(=O)Nc3ccc(Cl)c(C(F)(F)F)c3)cc2)ccn1 — inhibition (enzyme activity, inhibitor; 10 µM): -1%
Cc1cc(NC(=O)c2cccc3cc(-c4cccc5[nH]nc(N)c45)ccc23)ccc1F — activity vs control (enzyme activity, inhibitor; 0.1 µM): 99%
O=C1NC(=O)c2cc(Nc3ccc(F)cc3)c(Nc3ccc(F)cc3)cc21 — remaining signal (cell-free assay; 0.5 µM): 97.2%
CCCOc1ccc(OC)c(F)c1C(=O)c1ccc(C(=O)N[C@@H]2CNC[C@H]2NC(=O)c2ccc3[nH]ncc3c2)cc1 — remaining activity (enzyme activity, inhibitor; 10 µM): 87%
CCN(CC)CCNC(=O)c1c(C)[nH]c(/C=C2\C(=O)Nc3ccc(F)cc32)c1C — inhibition (enzyme activity, inhibitor; 0.3 µM): 0%
CCOc1cc(-c2nncn2C)ccc1Nc1ncc2cc(C)nc(NCC(C)(C)C)c2n1 — inhibition (enzyme activity, inhibitor, FRET; 1 µM): < 15%
